MIC data for 20 molecules are collected here from ChEMBL document CHEMBL1687901 (J Med Chem, 2011).

Common to all, as to assay type: functional
Experiment [1] deals with Staphylococcus aureus. Kind of experiment: Antibacterial activity against tetracycline-resistant Staphylococcus aureus isolate 158 harboring tet(K) gene by CLSI M07-A8 method. The gist of the method: (§1)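 MICs were determined by CLSI broth microdilution in freshly prepared cation-adjusted Mueller Hinton broth, kept at 4 °C before use. Defibrinated horse blood was added as appropriate. Runs met QC ranges for comparator antibiotics with ATCC quality control strains.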

In experiment [2] the test system is Klebsiella pneumoniae. Kind of experiment: Antibacterial activity against Klebsiella pneumoniae ATCC 13883 by CLSI M07-A8 method.
In experiment [3] the test system is Escherichia coli. Kind of experiment: Antibacterial activity against tetracycline-resistant Escherichia coli isolate 155 harboring tet(A) gene by CLSI M07-A8 method. The gist of the method:
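MICs were determined by CLSI broth microdilution in freshly prepared cation-adjusted Mueller Hinton broth, kept at 4 °C before use. Defibrinated horse blood was added as appropriate. The highest concentration tested was 32 μg/mL. Runs met QC ranges for comparator antibiotics with ATCC quality control strains.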

In experiment [4] the test system is Streptococcus pneumoniae. Kind of experiment: Antibacterial activity against Streptococcus pneumoniae ATCC 49619 by CLSI M07-A8 method.
Experiment [5] deals with Streptococcus pneumoniae. The experiment in a line: Antibacterial activity against tetracycline-resistant Streptococcus pneumoniae isolate 160 harboring tet(M) gene by CLSI M07-A8 method. The gist of the method: as §1
For experiment [6], the system named is Staphylococcus aureus. The experiment in a line: Antibacterial activity against wild type Staphylococcus aureus Smith ATCC 13709 by CLSI M07-A8 method.
For experiment [7], the system named is Staphylococcus aureus. Kind of experiment: Antibacterial activity against tetracycline-resistant Staphylococcus aureus isolate 161 harboring tet(M) gene by CLSI M07-A8 method. An outline of the steps:
as §1

Experiment [8] has as its system Escherichia coli. The experiment in a line: Antibacterial activity against Escherichia coli ATCC 25922 by CLSI M07-A8 method.

Values after ≈ are worked out from the molar mass of the structure shown.

In general, MIC refers to the lowest concentration found to suppress growth. Higher therefore signals a less susceptible organism. Take `CCCc1nc(N(C)C)c2c(c1O)C(=O)C1=C(O)[C@]3(O)C(=O)C(C(N)=O)=C(O)[C@@H](N(C)C)[C@@H]3C[C@@H]1C2.Cl.Cl`: the MIC in experiment [1] was 1 mg/L; in experiment [2], 16 mg/L; in experiment [3], over 32 mg/L; in experiment [4], 1 mg/L; in experiment [5] it was 2 mg/L; in experiment [6], 1 mg/L. The values for the MIC in experiment [7] and in experiment [8] were 2 mg/L and 16 mg/L, respectively.

Turning to `CN(C)c1cc(CNCC(C)(C)C)c(O)c2c1C[C@H]1C[C@H]3[C@H](N(C)C)C(O)=C(C(N)=O)C(=O)[C@@]3(O)C(O)=C1C2=O` [OMADACYCLINE], the MIC in experiment [1] was found to be 0.25 mg/L (≈ 0.449 µM); in experiment [2] it was 2 mg/L (≈ 3.59 µM); in experiment [3] it was 16 mg/L (≈ 28.7 µM); in experiment [4], 0.031 mg/L (≈ 0.0557 µM); in experiment [5], 0.125 mg/L (≈ 0.225 µM); in experiment [6] it was 0.5 mg/L (≈ 0.898 µM). In addition, the minimal inhibitory concentration (MIC) in experiment [7] and in experiment [8] was 2 mg/L (≈ 3.59 µM) throughout.

On to `CCNc1nc(Cl)c2c(c1O)C(=O)C1=C(O)[C@]3(O)C(=O)C(C(N)=O)=C(O)[C@@H](N(C)C)[C@@H]3C[C@@H]1C2.Cl.Cl.Cl`, for which the MIC stood at 0.5 mg/L in experiment [1]; 2 mg/L in experiment [2]; 16 mg/L in experiment [3]; 0.031 mg/L in experiment [4]; 4 mg/L in experiment [5]; 0.031 mg/L in experiment [6]. Further, the values for the MIC in experiment [7] and in experiment [8] were 1 mg/L and 0.5 mg/L, respectively.

With `CN(C)[C@@H]1C(O)=C(C(N)=O)C(=O)[C@@]2(O)C(O)=C3C(=O)c4c(cnc(-c5ccccc5)c4O)C[C@H]3C[C@@H]12.Cl.Cl`, the MIC is 16 mg/L in experiment [1]; 32 mg/L in experiment [2]; over 32 mg/L in experiment [3]; 2 mg/L in experiment [4]; 8 mg/L in experiment [5]; 4 mg/L in experiment [6]. The MIC in experiment [7] is 8 mg/L; in experiment [8], 16 mg/L.

Take `Cc1nc(Cl)c2c(c1O)C(=O)C1=C(O)[C@]3(O)C(=O)C(C(N)=O)=C(O)[C@@H](N(C)C)[C@@H]3C[C@@H]1C2.Cl`: the MIC in experiment [1] was 16 mg/L; in experiment [2] it was 8 mg/L; in experiment [3] it was over 32 mg/L; in experiment [4] it was 0.5 mg/L; in experiment [5], 8 mg/L; in experiment [6] it was 2 mg/L. The MIC in experiment [7] and in experiment [8] was 8 mg/L each time.

For the molecule `CN(C)[C@@H]1C(O)=C(C(N)=O)C(=O)[C@@]2(O)C(O)=C3C(=O)c4c(O)cnc(-c5ccccc5)c4C[C@H]3C[C@@H]12.Cl.Cl`, the MIC in experiment [1] was 1 mg/L; in experiment [2], 2 mg/L; in experiment [3], over 32 mg/L; in experiment [4] it was 0.031 mg/L; in experiment [5], 4 mg/L; in experiment [6] it was 0.063 mg/L. The minimal inhibitory concentration (MIC) in experiment [7] worked out at 32 mg/L; in experiment [8], 0.5 mg/L.

For `COc1ncc(O)c2c1C[C@H]1C[C@H]3[C@H](N(C)C)C(O)=C(C(N)=O)C(=O)[C@@]3(O)C(O)=C1C2=O.Cl.Cl`, the MIC in experiment [1] is 4 mg/L; in experiment [2], 1 mg/L; in experiment [3], over 32 mg/L; in experiment [4] it was 0.063 mg/L; in experiment [5] it was 16 mg/L; in experiment [6], 0.125 mg/L. The MIC is 8 mg/L in experiment [7] and 0.25 mg/L in experiment [8].

On to `CN(C)[C@@H]1C(O)=C(C(N)=O)C(=O)[C@@]2(O)C(O)=C3C(=O)c4c(O)cnc(F)c4C[C@H]3C[C@@H]12.Cl`, for which the MIC was 8 mg/L in experiment [1]; 0.5 mg/L in experiment [2]; over 32 mg/L in experiment [3]; 0.016 mg/L in experiment [4]; 8 mg/L in experiment [5]; 0.063 mg/L in experiment [6]. Besides, the MIC in experiment [7] stood at 8 mg/L; in experiment [8], 0.25 mg/L.

As for `CCCc1nc(Cl)c2c(c1O)C(=O)C1=C(O)[C@]3(O)C(=O)C(C(N)=O)=C(O)[C@@H](N(C)C)[C@@H]3C[C@@H]1C2.Cl`, the MIC in experiment [1] is 4 mg/L; in experiment [2], 32 mg/L; in experiment [3], over 32 mg/L; in experiment [4], 1 mg/L; in experiment [5], 4 mg/L; in experiment [6], 1 mg/L. The minimal inhibitory concentration (MIC) in experiment [7] is 4 mg/L; in experiment [8], over 32 mg/L.

Consider `CC(C)Nc1nc(Cl)c2c(c1O)C(=O)C1=C(O)[C@]3(O)C(=O)C(C(N)=O)=C(O)[C@@H](N(C)C)[C@@H]3C[C@@H]1C2.Cl.Cl.Cl`, for which the minimal inhibitory concentration (MIC) in experiment [1] was 2 mg/L; in experiment [2] it was 32 mg/L; in experiment [3] it was over 32 mg/L; in experiment [4], 2 mg/L; in experiment [5], 16 mg/L; in experiment [6], 1 mg/L. For the same molecule, the MIC in experiment [7] was determined as 4 mg/L; in experiment [8], 32 mg/L.

With `COCCNc1nc(Cl)c2c(c1O)C(=O)C1=C(O)[C@]3(O)C(=O)C(C(N)=O)=C(O)[C@@H](N(C)C)[C@@H]3C[C@@H]1C2.Cl.Cl.Cl`, the MIC in experiment [1] is 1 mg/L; in experiment [2] it was 4 mg/L; in experiment [3], 32 mg/L; in experiment [4], 0.063 mg/L; in experiment [5], 4 mg/L; in experiment [6], 0.031 mg/L. Moreover, the MIC came out at 4 mg/L in experiment [7] and 1 mg/L in experiment [8].

On to `Cc1ncc(O)c2c1C[C@H]1C[C@H]3[C@H](N(C)C)C(O)=C(C(N)=O)C(=O)[C@@]3(O)C(O)=C1C2=O.Cl.Cl`, for which the minimal inhibitory concentration (MIC) in experiment [1] is 0.5 mg/L; in experiment [2] it was 1 mg/L; in experiment [3], over 32 mg/L; in experiment [4], 0.25 mg/L; in experiment [5] it was over 32 mg/L; in experiment [6] it was 1 mg/L. In addition, the MIC in experiment [7] was found to be 32 mg/L; in experiment [8] it was 1 mg/L.

Take `CN(C)c1ccc(O)c2c1C[C@H]1C[C@H]3[C@H](N(C)C)C(O)=C(C(N)=O)C(=O)[C@@]3(O)C(O)=C1C2=O` [MINOCYCLINE]: the MIC in experiment [1] is 0.25 mg/L (≈ 0.546 µM); in experiment [3], 8 mg/L (≈ 17.5 µM); in experiment [4], under 0.016 mg/L; in experiment [5], 8 mg/L (≈ 17.5 µM); in experiment [6], 0.125 mg/L (≈ 0.273 µM); in experiment [7], 16 mg/L (≈ 35 µM). This molecule also came in with an MIC in experiment [8] of 0.5 mg/L (≈ 1.09 µM).

For `CN(C)[C@@H]1C(O)=C(C(N)=O)C(=O)[C@@]2(O)C(O)=C3C(=O)c4c(O)c(-c5ccccc5)nc(Cl)c4C[C@H]3C[C@@H]12.Cl`, the MIC in experiment [1] is 1 mg/L; in experiment [2] it was over 32 mg/L; in experiment [3], over 32 mg/L; in experiment [4], 8 mg/L; in experiment [5], 8 mg/L; in experiment [6], 1 mg/L. Moreover, the MIC in experiment [7] was 2 mg/L; in experiment [8], over 32 mg/L.

With `CC(C)CNc1nc(Cl)c2c(c1O)C(=O)C1=C(O)[C@]3(O)C(=O)C(C(N)=O)=C(O)[C@@H](N(C)C)[C@@H]3C[C@@H]1C2.Cl.Cl.Cl`, the MIC is 0.5 mg/L in experiment [1]; over 32 mg/L in experiment [2]; over 32 mg/L in experiment [3]; 1 mg/L in experiment [4]; 8 mg/L in experiment [5]; 0.5 mg/L in experiment [6]. The MIC in experiment [7] was found to be 1 mg/L; in experiment [8] it was 16 mg/L.

As for `CN(C)CCNc1nc(Cl)c2c(c1O)C(=O)C1=C(O)[C@]3(O)C(=O)C(C(N)=O)=C(O)[C@@H](N(C)C)[C@@H]3C[C@@H]1C2.Cl`, the MIC was determined as 1 mg/L in experiment [1]; 8 mg/L in experiment [2]; 32 mg/L in experiment [3]; 0.5 mg/L in experiment [4]; 2 mg/L in experiment [5]; 2 mg/L in experiment [6]. The MIC in experiment [7] and in experiment [8] was 4 mg/L throughout.

For the molecule `CN(C)[C@@H]1C(O)=C(C(N)=O)C(=O)[C@@]2(O)C(O)=C3C(=O)c4c(O)cncc4C[C@H]3C[C@@H]12.Cl.Cl`, the MIC in experiment [1] was 16 mg/L; in experiment [2], 1 mg/L; in experiment [3], over 32 mg/L; in experiment [4] it was 0.25 mg/L; in experiment [5] it was 32 mg/L; in experiment [6], 1 mg/L. The MIC was found to be 32 mg/L in experiment [7] and 0.5 mg/L in experiment [8].

Take `CN(C)CC(C)(C)CNc1nc(F)c2c(c1O)C(=O)C1=C(O)[C@]3(O)C(=O)C(C(N)=O)=C(O)[C@@H](N(C)C)[C@@H]3C[C@@H]1C2.Cl`: the MIC is 0.5 mg/L in experiment [1]; 2 mg/L in experiment [2]; 8 mg/L in experiment [3]; 0.5 mg/L in experiment [4]; 1 mg/L in experiment [5]; 1 mg/L in experiment [6]. Moreover, the results for the MIC in experiment [7] and in experiment [8] were 2 mg/L and 1 mg/L, respectively.

As for `CN(C)[C@@H]1C(O)=C(C(N)=O)C(=O)[C@@]2(O)C(O)=C3C(=O)c4c(O)c(NCC(C)(C)CN5CCCC5)nc(Cl)c4C[C@H]3C[C@@H]12.Cl`, the MIC in experiment [1] came to 0.125 mg/L; in experiment [2], 4 mg/L; in experiment [3], 8 mg/L; in experiment [4] it was 0.031 mg/L; in experiment [5], 0.25 mg/L; in experiment [6], 0.5 mg/L. The MIC in experiment [7] and in experiment [8] was 2 mg/L throughout.

As to `CNc1nc(Cl)c2c(c1O)C(=O)C1=C(O)[C@]3(O)C(=O)C(C(N)=O)=C(O)[C@@H](N(C)C)[C@@H]3C[C@@H]1C2.Cl.Cl.Cl`, the MIC in experiment [1] turned out to be 2 mg/L; in experiment [2], 0.5 mg/L; in experiment [3], 32 mg/L; in experiment [4] it was 0.016 mg/L; in experiment [5], 4 mg/L; in experiment [6], 0.016 mg/L. Also, the MIC was 1 mg/L in experiment [7] and 0.125 mg/L in experiment [8].
